Results gathered from unrelated publications.
Each line is one published result; the experiments were not run side by side.
Target: Mitogen-activated protein kinase kinase kinase 1 (MAP3K1, Homo sapiens, UniProt Q13233)

Nc1ncc2c(n1)-c1c([nH]c3ccc(C#CC4CC4)cc13)CCCC2 — remaining binding (binding; competition with immobilised ligand; 1 µM): 97%
CN(c1nccc(-c2cnn3ncccc23)n1)C1CC1 — remaining binding (binding; 1 µM): 81%
O=C(c1ccc(Nc2ncc(Cl)c(-c3ccc(Cl)s3)n2)cc1)N1CCC(N2CCCC2)CC1 — remaining binding (binding; competition with immobilised ligand; 1 µM): 90%
Cc1cc(NC(=O)c2cccc(S(F)(F)(F)(F)F)c2)cc(-n2ccn3nc(-c4cccnc4)cc23)c1 — remaining binding (cell-free assay; competition with immobilised ligand; 1 µM): 90%
CN(C)c1ncc(F)c(-c2cnn3ncccc23)n1 — remaining binding (binding; 1 µM): 80%
O=C(Nc1c[nH]nc1C(=O)NC1CCNCC1)c1cc(F)cc(F)c1 — remaining binding (binding; competition with immobilised ligand; 1 µM): 84%
CSc1cccnc1N1CCN(Cc2nc3ccccc3[nH]2)CC1 — remaining binding (cell-free assay; competition with immobilised ligand; 1 µM): 70%
C=CC(=O)N1CCC(C(=O)NCC(=O)N2CCN(c3nc(-c4cnc(N)nc4C(F)F)nc(N4CCOCC4)n3)CC2)CC1 — remaining binding (binding; competition with immobilised ligand; 1 µM): 93%
CN(C)c1nccc(-c2cnn3ncccc23)n1 — remaining binding (binding; 1 µM): 91%
c1cncc(-c2cccc(Nc3nccc(NC4CCCCC4)n3)c2)c1 — remaining binding (binding; competition with immobilised ligand; 10 µM): 79%
N[C@@H]1CCN(c2nccc(-c3cnn4ncccc34)n2)C1 — remaining binding (binding; 1 µM): 97%
CCCOc1ccc([C@@H]2[C@@H](C(=O)O)[C@H](c3ccc4c(c3)OCO4)CN2CC(=O)Nc2c(CC)cccc2CC)cc1 — remaining binding (cell-free assay; competition with immobilised ligand; 1 µM): 80%
COc1cnc(Nc2cccc(S(N)(=O)=O)c2)nc1N1CCN(c2ccccc2)CC1 — remaining binding (binding; competition with immobilised ligand; 1 µM): 100%
Cc1cc(-n2nc(Cc3cc(F)cc(C(F)(F)F)c3)nc2C)ccc1C(N)=O — remaining binding (cell-free assay; competition with immobilised ligand; 1 µM): 100%
C[C@@H]1CCN(c2nccc(-c3cnn4ncccc34)n2)C1 — remaining binding (binding; 1 µM): 85%
O=C(c1ccc(Nc2nccc(-c3cc4ccccc4s3)n2)cc1)N1CCC(N2CCCC2)CC1 — remaining binding (binding; competition with immobilised ligand; 1 µM): 98%
CS(=O)(=O)N1CCCC(NC(=O)[C@H](CCC2CCCCC2)NC(=O)c2ccc(CNc3ncnc4c3nnn4-c3ccccc3)cc2)C1 (stereo partly shown) — remaining binding (cell-free assay; competition with immobilised ligand; 0.1 µM): 81%
F[C@@H]1CCN(c2nccc(-c3cnn4ncccc34)n2)C1 — remaining binding (binding; 1 µM): 100%
CNC(=O)c1ccc(Nc2ncc(C(F)(F)F)c(NCc3nccnc3N(C)S(C)(=O)=O)n2)cc1 — remaining binding (cell-free assay; competition with immobilised ligand; 0.1 µM): 100%
C[C@@H](c1ccc(-n2cnc3c(N)ncnc32)cc1)N1CCc2nn(C)c(Cc3ccccc3)c2C1=O — remaining binding (binding; competition with immobilised ligand; 0.1 µM): 60%
O=C(NCCCN1CCOCC1)c1ccc(Nc2nccc(-c3cc4ccccc4s3)n2)cc1 — remaining binding (binding; competition with immobilised ligand; 1 µM): 92%
CNC(=O)Nc1ccc2c(c1)[C@@]1(CC2)OC(=O)N(CC(=O)N(Cc2ccc(F)cc2)[C@@H](C)C(F)(F)F)C1=O — remaining binding (cell-free assay; competition with immobilised ligand; 1 µM): 95%
